In ChEMBL document CHEMBL1806356, “Synthesis, characterization and antimicrobial studies of some new pyrazole incorporated imidazole derivatives” (Eur J Med Chem, 2011):

Tests used:
Escherichia coli [1] = experiment: Antibacterial activity against Escherichia coli ATCC 25922 assessed as zone of inhibition at 1000 ug/ml after 24 hrs by agar diffusion method; type: functional; settings: ATCC 25922, 24 h, read-out: IZ
In short: (§1)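 Well diffusion on Mueller-Hinton agar seeded with 24 h old bacterial cultures. Test compounds were dissolved in DMSO at 1 and 0.5 mg/mL and added to labeled wells. Plates were incubated 24 h at 37 °C. The inhibition zone around each well was measured in mm. Triplicate experiments, standard deviation calculated.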

Aspergillus niger [2] = experiment: Antifungal activity against Aspergillus niger at 500 ug/ml after 72 hrs by agar diffusion method; type: functional; settings: read-out: DIZ
In short: (§2)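 Fungal spores were suspended in normal saline (one loopful in 3 mL) and lawned on agar plates. Wells were punched with a sterile cork borer and loaded with test compound in DMSO at the different concentrations. A DMSO solvent control was included. Petri dishes were prepared in triplicate and held at 25 °C for 72 h.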

Staphylococcus aureus [3] = experiment: Antibacterial activity against Staphylococcus aureus assessed as zone of inhibition at 500 ug/ml after 24 hrs by agar diffusion method; type: functional; settings: read-out: IZ; in short: as §1
Trichophyton rubrum [4] = experiment: Antifungal activity against Trichophyton rubrum at 1000 ug/ml after 72 hrs by agar diffusion method; type: functional; settings: read-out: DIZ; in short: as §2
Clostridium perfringens [5] = experiment: Antibacterial activity against Clostridium perfringens assessed as zone of inhibition at 1000 ug/ml after 24 hrs by agar diffusion method; type: functional; settings: read-out: IZ
In short: (§3)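 Well diffusion on Mueller-Hinton agar seeded with 24 h old cultures. Compounds dissolved in DMSO at 1 and 0.5 mg/mL and added to wells punched with a sterile cork borer, with a DMSO-only control. Plates incubated 24 h at 37 °C. Read-out was the inhibition zone in mm, run in triplicate, standard deviation calculated.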

Nannizzia gypsea [6] = experiment: Antifungal activity against Microsporum gypseum at 500 ug/ml after 72 hrs by agar diffusion method; type: functional; settings: read-out: DIZ; in short: as §2
Nannizzia gypsea [7] = experiment: Antifungal activity against Microsporum gypseum at 1000 ug/ml after 72 hrs by agar diffusion method; type: functional; settings: read-out: DIZ; in short: as §2
Bacillus subtilis [8] = experiment: Antibacterial activity against Bacillus subtilis assessed as zone of inhibition at 500 ug/ml after 24 hrs by agar diffusion method; type: functional; settings: read-out: IZ; in short: as §1
Bacillus subtilis [9] = experiment: Antibacterial activity against Bacillus subtilis assessed as zone of inhibition at 1000 ug/ml after 24 hrs by agar diffusion method; type: functional; settings: read-out: IZ; in short: as §1
Candida albicans [10] = experiment: Antifungal activity against Candida albicans at 500 ug/ml after 72 hrs by agar diffusion method; type: functional; settings: read-out: DIZ; in short: as §2
Aspergillus flavus [11] = experiment: Antifungal activity against Aspergillus flavus at 1000 ug/ml after 72 hrs by agar diffusion method; type: functional; settings: read-out: DIZ; in short: as §2
Candida albicans [12] = experiment: Antifungal activity against Candida albicans at 1000 ug/ml after 72 hrs by agar diffusion method by agar diffusion method; type: functional; settings: read-out: DIZ; in short: as §2
Salmonella typhimurium [13] = experiment: Antibacterial activity against Salmonella Typhimurium assessed as zone of inhibition at 1000 ug/ml after 24 hrs by agar diffusion method; type: functional, Salmonella enterica subsp. enterica serovar Typhimurium; settings: Salmonella enterica, read-out: IZ; in short: as §1
Clostridium perfringens [14] = experiment: Antibacterial activity against Clostridium perfringens assessed as zone of inhibition at 500 ug/ml after 24 hrs by agar diffusion method; type: functional; settings: read-out: IZ; in short: as §3
Salmonella typhimurium [15] = experiment: Antibacterial activity against Salmonella Typhimurium assessed as zone of inhibition at 500 ug/ml after 24 hrs by agar diffusion method; type: functional, Salmonella enterica subsp. enterica serovar Typhimurium; settings: Salmonella enterica, read-out: IZ; in short: as §1
Aspergillus flavus [16] = experiment: Antifungal activity against Aspergillus flavus at 500 ug/ml after 72 hrs by agar diffusion method; type: functional; settings: read-out: DIZ; in short: as §2
Staphylococcus aureus [17] = experiment: Antibacterial activity against Staphylococcus aureus assessed as zone of inhibition at 1000 ug/ml after 24 hrs by agar diffusion method; type: functional; settings: read-out: IZ; in short: as §1
Escherichia coli [18] = experiment: Antibacterial activity against Escherichia coli ATCC 25922 assessed as zone of inhibition at 500 ug/ml after 24 hrs by agar diffusion method; type: functional; settings: ATCC 25922, 24 h, read-out: IZ; in short: as §1
Pseudomonas aeruginosa [19] = experiment: Antibacterial activity against Pseudomonas aeruginosa ATCC 27853 assessed as zone of inhibition at 500 ug/ml after 24 hrs by agar diffusion method; type: functional; settings: ATCC 27853, 24 h, read-out: IZ; in short: as §1
Trichophyton rubrum [20] = experiment: Antifungal activity against Trichophyton rubrum at 500 ug/ml after 72 hrs by agar diffusion method; type: functional; settings: read-out: DIZ; in short: as §2
Aspergillus niger [21] = experiment: Antifungal activity against Aspergillus niger at 1000 ug/ml after 72 hrs by agar diffusion method; type: functional; settings: read-out: DIZ; in short: as §2
Pseudomonas aeruginosa [22] = experiment: Antibacterial activity against Pseudomonas aeruginosa ATCC 27853 assessed as zone of inhibition at 1000 ug/ml after 24 hrs by agar diffusion method; type: functional; settings: ATCC 27853, 24 h, read-out: IZ; in short: as §1

Row | SMILES | zone of inhibition at 1000 µg/mL (Escherichia coli [1]) [mm] | zone of inhibition at 500 µg/mL (Aspergillus niger [2]) [mm] | zone of inhibition at 500 µg/mL (Staphylococcus aureus [3]) [mm] | zone of inhibition at 1000 µg/mL (Trichophyton rubrum [4]) [mm] | zone of inhibition at 1000 µg/mL (Clostridium perfringens [5]) [mm] | zone of inhibition at 500 µg/mL (Nannizzia gypsea [6]) [mm] | zone of inhibition at 1000 µg/mL (Nannizzia gypsea [7]) [mm] | zone of inhibition at 500 µg/mL (Bacillus subtilis [8]) [mm] | zone of inhibition at 1000 µg/mL (Bacillus subtilis [9]) [mm] | zone of inhibition at 500 µg/mL (Candida albicans [10]) [mm] | zone of inhibition at 1000 µg/mL (Aspergillus flavus [11]) [mm] | zone of inhibition at 1000 µg/mL (Candida albicans [12]) [mm] | zone of inhibition at 1000 µg/mL (Salmonella typhimurium [13]) [mm] | zone of inhibition at 500 µg/mL (Clostridium perfringens [14]) [mm] | zone of inhibition at 500 µg/mL (Salmonella typhimurium [15]) [mm] | zone of inhibition at 500 µg/mL (Aspergillus flavus [16]) [mm] | zone of inhibition at 1000 µg/mL (Staphylococcus aureus [17]) [mm] | zone of inhibition at 500 µg/mL (Escherichia coli [18]) [mm] | zone of inhibition at 500 µg/mL (Pseudomonas aeruginosa [19]) [mm] | zone of inhibition at 500 µg/mL (Trichophyton rubrum [20]) [mm] | further results
1 | COC(=O)/C=C1/C(=O)NC(=S)N1/N=C/c1c[nH]nc1-c1ccc(Cl)cc1Cl | 8 | 5 | 5 | 10 | 7 | 6 | 7 | 7 | 8 | 6 | 12 | 7 | 4 | 6 | 3 | 11 | 6 | 7 | 6 | 9 | zone of inhibition at 1000 µg/mL (Aspergillus niger [21]): 6 mm; zone of inhibition at 1000 µg/mL (Pseudomonas aeruginosa [22]): 7 mm
2 | COC(=O)/C=C1/C(=O)NC(=S)N1/N=C/c1c[nH]nc1-c1ccc(C)cc1 | 5 | 9 | 3 | 10 | 6 | 3 | 4 | 8 | 9 | 3 | 6 | 4 | 6 | 5 | 5 | 5 | 4 | 4 | 3 | 9 | zone of inhibition at 1000 µg/mL (Aspergillus niger [21]): 10 mm; zone of inhibition at 1000 µg/mL (Pseudomonas aeruginosa [22]): 4 mm
3 | CSc1ccc(-c2n[nH]cc2-c2nc(-c3ccccc3)c(-c3ccccc3)[nH]2)cc1 | 7 | 9 | 3 | 12 | 4 | 5 | 6 | 4 | 5 | 9 | 5 | 10 | 4 | 3 | 3 | 4 | 4 | 6 | 4 | 11 | zone of inhibition at 1000 µg/mL (Aspergillus niger [21]): 10 mm; zone of inhibition at 1000 µg/mL (Pseudomonas aeruginosa [22]): 5 mm
4 | COC(=O)/C=C1/C(=O)NC(=S)N1/N=C/c1c[nH]nc1-c1cc(Cl)sc1Cl | 9 | 5 | 6 | 13 | 12 | 5 | 6 | 7 | 8 | 5 | 10 | 6 | 10 | 11 | 9 | 9 | 7 | 8 | 8 | 12 | zone of inhibition at 1000 µg/mL (Aspergillus niger [21]): 6 mm; zone of inhibition at 1000 µg/mL (Pseudomonas aeruginosa [22]): 9 mm
5 | Clc1ccc(-c2n[nH]cc2-c2nc(-c3ccccc3)c(-c3ccccc3)[nH]2)c(Cl)c1 | 10 | 7 | 5 | 10 | 6 | 3 | 4 | 5 | 6 | 11 | 8 | 12 | 3 | 5 | 2 | 7 | 6 | 9 | 3 | 8 | zone of inhibition at 1000 µg/mL (Aspergillus niger [21]): 9 mm; zone of inhibition at 1000 µg/mL (Pseudomonas aeruginosa [22]): 4 mm
6 | c1ccc(-c2ccc(-c3n[nH]cc3-c3nc(-c4ccccc4)c(-c4ccccc4)[nH]3)cc2)cc1 | 3 | 9 | 1 | 9 | 2 | 4 | 5 | 2 | 3 | 8 | 9 | 9 | 4 | 1 | 3 | 7 | 2 | 2 | 3 | 8 | zone of inhibition at 1000 µg/mL (Aspergillus niger [21]): 10 mm; zone of inhibition at 1000 µg/mL (Pseudomonas aeruginosa [22]): 4 mm
7 | Cc1ccc(-c2n[nH]cc2-c2nc(-c3ccccc3)c(-c3ccccc3)[nH]2)cc1 | 14 | 9 | 6 | 12 | 6 | 2 | 3 | 7 | 8 | 9 | 10 | 10 | 6 | 5 | 5 | 9 | 7 | 8 | 4 | 11 | zone of inhibition at 1000 µg/mL (Aspergillus niger [21]): 10 mm; zone of inhibition at 1000 µg/mL (Pseudomonas aeruginosa [22]): 6 mm
8 | OC(Cn1cncn1)(Cn1cncn1)c1ccc(F)cc1F [FLUCONAZOLE] | – | 18 | – | 24 | – | 14 | 15 | – | – | 21 | 22 | 22 | – | – | – | 21 | – | – | – | 22 | zone of inhibition at 1000 µg/mL (Aspergillus niger [21]): 20 mm
9 | CN[C@@H]1[C@H](O[C@H]2[C@H](O[C@H]3[C@H](O)[C@@H](O)[C@H](N=C(N)N)[C@@H](O)[C@@H]3N=C(N)N)O[C@@H](C)[C@]2(O)C=O)O[C@@H](CO)[C@H](O)[C@H]1O [STREPTOMYCIN] | 16 | – | 10 | – | 17 | – | – | 11 | 21 | – | – | – | 18 | 16 | 17 | – | 15 | 10 | 9 | – | zone of inhibition at 1000 µg/mL (Pseudomonas aeruginosa [22]): 13 mm
